UHRF1 MBD2 ctr: blocks human UHRF1 binding to methylated DNA | Q96T88 | UHRF1 binding to methylated oligo, TR-FRET | inhibition, % at 4.4 µM | 370,000 compounds, 0.75% hits | AID 687016; in the data active = inhibition above about 21%;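 also: UHRF1 SRA domain binding a hemimethylated CpG hairpin DNA probe; 0% = median of test compound wells and 100% = reference inhibitor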
Target sequence (Q96T88 whole entry, looked up, the tested form may be a part): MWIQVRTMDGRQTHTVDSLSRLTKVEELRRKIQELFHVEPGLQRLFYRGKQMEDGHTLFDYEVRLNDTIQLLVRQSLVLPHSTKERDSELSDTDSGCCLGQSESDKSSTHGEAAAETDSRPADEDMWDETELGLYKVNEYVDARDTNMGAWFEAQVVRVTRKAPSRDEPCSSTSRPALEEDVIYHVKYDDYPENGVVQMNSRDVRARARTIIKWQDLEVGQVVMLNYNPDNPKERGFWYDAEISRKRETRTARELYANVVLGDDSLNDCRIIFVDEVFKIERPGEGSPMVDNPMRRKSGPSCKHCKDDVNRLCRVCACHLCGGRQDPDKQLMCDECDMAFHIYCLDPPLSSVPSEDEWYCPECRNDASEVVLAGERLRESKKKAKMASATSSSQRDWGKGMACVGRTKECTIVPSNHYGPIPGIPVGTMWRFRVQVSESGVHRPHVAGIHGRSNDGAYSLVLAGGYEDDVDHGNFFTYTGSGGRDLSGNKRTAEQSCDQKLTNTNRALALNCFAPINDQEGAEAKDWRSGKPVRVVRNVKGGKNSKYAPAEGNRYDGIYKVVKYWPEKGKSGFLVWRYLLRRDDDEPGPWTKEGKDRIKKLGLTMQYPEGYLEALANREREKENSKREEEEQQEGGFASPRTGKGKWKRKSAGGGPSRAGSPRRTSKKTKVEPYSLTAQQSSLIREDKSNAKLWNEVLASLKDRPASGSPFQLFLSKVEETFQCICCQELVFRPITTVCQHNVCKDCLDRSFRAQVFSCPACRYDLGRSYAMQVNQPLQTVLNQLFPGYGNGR
Tn7 DDE FP: inhibitors of Tn7 peptide binding to human fibrin DD(E); P02675; FP displacement of FITC-Tn7 peptide from fibrin DD(E); 0% = median of compound wells per plate; 370,000 compounds, 0.13% hits; inhibition, % at 8.3 µM; AID 720508;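 active = inhibition above the mean of compounds falling within the control limits plus 3 SD of them, cut at about 14% in these data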;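 also: 0% = plate median of compound wells and 100% = 10 µM Aha-Tn7 peptide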
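Assay system: Fibrin-DD(E) protein isolated from polymerized human fibrin clots; read-out basis: percent inhibition; medium: Tris/NaCl/CaCl2 buffer, pH 7.8; signal: FP measurement; incubation: 10 min plus 3 h, room temperature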
LEDGF integ inh: blocks HIV-1 LEDGF/p75-dependent DNA integration. TR-FRET IN-LEDGF/p75 DNA integration, Eu/Cy5. inhibition, % at 3.7 µM. 370,000 compounds, 0.64% hits. AID 743269;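 active = inhibition above the screen-wide mean plus 3 SD, cut at about 13% in these data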;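 also: signal is the Cy5 over europium emission ratio at 671 and 618 nm; 0% = plate median of compound wells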
MBD2 DNA inh: inhibitors of human MBD2 binding to methylated oligonucleotide; Q9UBB5; TR-FRET; inhibition, % at 4.4 µM; 370,000 compounds, 0.31% hits; AID 686964; in the data active = inhibition above about 13%
DDE Tn6 FP inh: disrupts Tn6 cyclic peptide binding to fibrin D-Dimer-E complex; P02675; Fibrin DD(E) TRITC-Tn6 fluorescence polarization displacement; inhibition, % at 8.3 µM; 370,000 compounds, 0.21% hits; AID 720509;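 active = inhibition above a per-campaign cutoff: mean of compounds within control limits plus 3 SD, cut at about 15% in these data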;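 also: 0% = median of all compound wells on the plate and 100% = blocking peptide control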
TDP2 absorb: TDP2 (human) inhibition, absorbance primary screen. AID 720702. recombinant TDP2, T5PNP hydrolysis, p-nitrophenol absorbance 415 nm. inhibition, % at 12.8 µM. 370,000 compounds, 0.34% hits. O95551;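 active = inhibition above the mean of all tested compounds plus 3 SD, set per campaign, cut at about 25% in these data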;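 also: 0% = DMSO with enzyme and 100% = buffer with substrate but no TDP2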
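System – recombinant human TDP2 · Amount – 120 nM TDP2 per well · Buffer or medium – Mg2+-containing Tris-HCl buffer, pH 7.5 · Reagent – T5PNP substrate, 5 mM · Dosing – 12.8 µM single point, 1% DMSO · Incubation – 2 h at 37 °C · Measured by – epi absorbance · Read-out basis – percent inhibition · Benchmarks – high control without enzyme, low control DMSO plus TDP2 · Repeats – singlicate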
The depositor's hits bear a star. Most compounds without a hit are left out; they make up all but 1.9% or so of the library.

CC(NC(=O)c1ccc(F)cc1)C1CC2CCC1C2 (centres undefined) was read as UHRF1 MBD2 ctr 88*, Tn7 DDE FP 1, LEDGF integ inh -4, MBD2 DNA inh 6, DDE Tn6 FP inh 2 and TDP2 absorb -1.
`O=Cc1ccc(N2Cc3ccccc3C2)cc1` gave UHRF1 MBD2 ctr -14, Tn7 DDE FP -5, LEDGF integ inh 18*, MBD2 DNA inh -4, DDE Tn6 FP inh 0 and TDP2 absorb -4.
`COC(=O)C[C@@H]1CC[C@H]2[C@@H](COc3ccc(NC(=O)Nc4ccccc4Cl)cc3C(=O)N2C)O1` gave UHRF1 MBD2 ctr 0, Tn7 DDE FP 6, LEDGF integ inh -4, MBD2 DNA inh 1, DDE Tn6 FP inh -3 and TDP2 absorb 4.
N#CCCN1CCC(N)=NC1=NC#N was read as UHRF1 MBD2 ctr 3, Tn7 DDE FP 4, LEDGF integ inh -1, MBD2 DNA inh 2, DDE Tn6 FP inh 2 and TDP2 absorb 1.
Screening C[C@H](CO)N1C[C@H](C)[C@@H](CN(C)C(=O)Nc2ccc(N3CCN(C)CC3)cc2)OCc2cn(nn2)CCCC1=O returned UHRF1 MBD2 ctr -1, Tn7 DDE FP 0, LEDGF integ inh -7, MBD2 DNA inh 1, DDE Tn6 FP inh 4 and TDP2 absorb 0.
Screening Cc1[nH]c2ccccc2c1CN1CCc2ccccc2C1 returned UHRF1 MBD2 ctr 21*, Tn7 DDE FP 1, LEDGF integ inh 8, MBD2 DNA inh 14*, DDE Tn6 FP inh 3 and TDP2 absorb 17.
`Cc1ccc(NC(=O)c2cc(S(=O)(=O)NCC3CCCO3)ccc2F)cc1` (centres undefined) gave UHRF1 MBD2 ctr 45*, Tn7 DDE FP 1, LEDGF integ inh 1, MBD2 DNA inh -1, DDE Tn6 FP inh 0 and TDP2 absorb -2.
For CCCCOCCCNC(=O)C[C@H]1C[C@@]2(C(=O)OC)C(=C[C@H](C(C)(C)C)O[C@@H]2C)N(Cc2ccccc2)C1=O the results were UHRF1 MBD2 ctr 2, Tn7 DDE FP 7, LEDGF integ inh -3, MBD2 DNA inh 3, DDE Tn6 FP inh -4 and TDP2 absorb -6.
CC(=O)N1CCOc2ccc(S(=O)(=O)NCCc3ccccc3)cc21 was read as UHRF1 MBD2 ctr -1, Tn7 DDE FP 4, LEDGF integ inh -9, MBD2 DNA inh 1, DDE Tn6 FP inh 5 and TDP2 absorb -6.
`Nc1cccc2cc(S(=O)(=O)O)ccc12` gave UHRF1 MBD2 ctr 47*, Tn7 DDE FP -2, LEDGF integ inh 39*, MBD2 DNA inh 6, DDE Tn6 FP inh -2 and TDP2 absorb 27*.
For CC(NC(=O)c1ccc(S(=O)(=O)N(C)C)cc1)c1ccccc1 (centres undefined) the results were UHRF1 MBD2 ctr 21*, Tn7 DDE FP -5, LEDGF integ inh 1, MBD2 DNA inh 7, DDE Tn6 FP inh -8 and TDP2 absorb 6.
For CCOC(=O)C1CCCN(c2c(C(=O)c3ccccc3)cnc3ccccc23)C1 (centres undefined) the results were UHRF1 MBD2 ctr 38*, Tn7 DDE FP 8, LEDGF integ inh 2, MBD2 DNA inh 4, DDE Tn6 FP inh -4 and TDP2 absorb 2.
CCOc1ccc(NC(=S)C(C#N)=C2N(C)c3ccccc3N2C)cc1 was read as UHRF1 MBD2 ctr 22*, Tn7 DDE FP -7, LEDGF integ inh -6, MBD2 DNA inh 1, DDE Tn6 FP inh 0 and TDP2 absorb 0.
CCOC(=O)[C@]12CCCC=C1N(Cc1ccc(OC)cc1)C(=O)[C@@H]2CC(=O)NCCCOC was read as UHRF1 MBD2 ctr 0, Tn7 DDE FP -8, LEDGF integ inh -5, MBD2 DNA inh 4, DDE Tn6 FP inh -3 and TDP2 absorb 1.
CC(C)(C)C(=O)O[C@@H]1CCC[C@@]2(C(=O)N(Cc3ccccc3)c3ccccc32)[C@H]1NC(=O)CCc1ccccc1 was read as UHRF1 MBD2 ctr -2, Tn7 DDE FP 6, LEDGF integ inh 3, MBD2 DNA inh -7, DDE Tn6 FP inh -3 and TDP2 absorb -4.
`O=C(CCNS(=O)(=O)c1ccccc1)OCc1ccc([N+](=O)[O-])cc1` gave UHRF1 MBD2 ctr 3, Tn7 DDE FP 3, LEDGF integ inh 0, MBD2 DNA inh 0, DDE Tn6 FP inh -4 and TDP2 absorb -5.
Screening CCCCCCCCNS(=O)(=O)CCNCc1ccccc1 returned UHRF1 MBD2 ctr 23*, Tn7 DDE FP -1, LEDGF integ inh -3, MBD2 DNA inh 1, DDE Tn6 FP inh 6 and TDP2 absorb 0.
For O=C(CSc1nc(-c2ccccc2)c(-c2ccccc2)o1)N1CCOCC1 the results were UHRF1 MBD2 ctr 92*, Tn7 DDE FP 0, LEDGF integ inh -2, MBD2 DNA inh 0, DDE Tn6 FP inh 10 and TDP2 absorb 0.
For Cc1cccc(OCCOC(=O)c2ccc(F)c(S(=O)(=O)N3CCOCC3)c2)c1 the results were UHRF1 MBD2 ctr 41*, Tn7 DDE FP -4, LEDGF integ inh -5, MBD2 DNA inh 6, DDE Tn6 FP inh -14 and TDP2 absorb 10.
`CCCCCn1cc(CCC(=O)Nc2ccc(Oc3cccnc3)cc2)c2ccccc21` gave UHRF1 MBD2 ctr -1, Tn7 DDE FP -8, LEDGF integ inh 0, MBD2 DNA inh -2, DDE Tn6 FP inh 2 and TDP2 absorb -3.
For O=C(CCl)Nc1cccc(S(=O)(=O)NC2=NCCCCC2)c1 the results were UHRF1 MBD2 ctr -3, Tn7 DDE FP 10, LEDGF integ inh -1, MBD2 DNA inh -3, DDE Tn6 FP inh 10 and TDP2 absorb 4.
`Nc1ncnc2c1ncn2[C@@H]1O[C@H](C(=O)N[C@@H](CCc2ccccc2)C(=O)O)[C@@H](O)[C@H]1O` gave UHRF1 MBD2 ctr 0, Tn7 DDE FP -5, LEDGF integ inh 5, MBD2 DNA inh -3, DDE Tn6 FP inh -5 and TDP2 absorb -6.
For COc1ccc(O)c(/C=N/NC(=S)Nc2cccc(S(=O)(=O)N(C)C)c2)c1 the results were UHRF1 MBD2 ctr -12, Tn7 DDE FP 1, LEDGF integ inh -7, MBD2 DNA inh -1, DDE Tn6 FP inh 1 and TDP2 absorb 6.
For COc1cc(OC)c2ccc(=O)oc2c1C(CCN1CCOCC1)c1ccc2c(c1)OCO2 (centres undefined) the results were UHRF1 MBD2 ctr 26*, Tn7 DDE FP 8, LEDGF integ inh 1, MBD2 DNA inh 4, DDE Tn6 FP inh -1 and TDP2 absorb -2.
`Cc1cc(C)cc(NC(=O)COC(=O)CC2CCCC2)c1` gave UHRF1 MBD2 ctr 32*, Tn7 DDE FP 7, LEDGF integ inh 2, MBD2 DNA inh 0, DDE Tn6 FP inh 3 and TDP2 absorb -2.
For CCN(c1ccccc1)S(=O)(=O)c1cccc(C(=O)NCC(c2ccc(F)cc2)N2CCOCC2)c1 (centres undefined) the results were UHRF1 MBD2 ctr 43*, Tn7 DDE FP 2, LEDGF integ inh -2, MBD2 DNA inh -1, DDE Tn6 FP inh 9 and TDP2 absorb 2.

Bioassay records: PubChem BioAssay, The Scripps Research Institute Molecular Screening Center
